Measurements from ChEMBL document CHEMBL3272327, “Hypocholesterolemic activity of 1,3-bis(substituted phenoxy)-2-propanones” (J Med Chem, 1976).

Columns and labels:
Rattus norvegicus [1] = assay: Hypocholesterolemic activity in rat assessed as [14C]palmitic acid level in testes at 10 mg/kg/day administered for 1 week measured after 22 hrs on day 7 by scintillation counting analysis (reference value: 0.22 +/- 0.10%); format: functional, Testis
In short: (§1)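 Male Sprague-Dawley rats on lab chow dosed orally once daily for 1 week at 10 mg/kg/day, suspended in 1% CMC, or given vehicle alone. On day 7, 5 μCi [1-14C]palmitic acid given orally. Killed after 22 hr; organs made into 10% water homogenates. Aliquots of 0.1 cc of homogenate, urine, blood or feces were digested and scintillation counted. Output is % of dose per tissue, N = 6.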

Rattus norvegicus [2] = assay: Hypocholesterolemic activity in rat assessed as [14C]palmitic acid level in kidney at 10 mg/kg/day administered for 1 week measured after 22 hrs on day 7 by scintillation counting analysis (reference value: 0.68 +/- 0.16%); format: functional; in short: as §1
Rattus norvegicus [3] = assay: Hypocholesterolemic activity in rat assessed as [14C]cholesterol level in lung at 10 mg/kg/day administered for 1 week measured after 22 hrs on day 7 by scintillation counting analysis (reference value: 1.99 +/- 1.18%); format: functional
In short: (§2)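 Male rats were dosed orally for 1 week (10 mg/kg/day) or with 1% CMC. On day 7 they received 5 μCi [4-14C]cholesterol orally and were killed after 22 hr. Organs were homogenized (10% in water); 0.1-cc aliquots of homogenate, urine, blood or feces were digested with Protosol. Samples were counted in toluene/Triton X-100 (2:1) scintillant with 0.4% PPO and 0.01% POPOP. Results are % of dose per tissue, N = 6.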

Rattus norvegicus [4] = assay: Hypocholesterolemic activity in rat assessed as [14C]cholesterol level in urine at 10 mg/kg/day administered for 1 week measured after 22 hrs on day 7 by scintillation counting analysis (reference value: 0.14 +/- 0.06%); format: functional; in short: as §2
Rattus norvegicus [5] = assay: Hypocholesterolemic activity in rat assessed as [14C]palmitic acid level in chyme at 10 mg/kg/day administered for 1 week measured after 22 hrs on day 7 by scintillation counting analysis (reference value: 0.41+/- 0.17%); format: functional; in short: as §1
Rattus norvegicus [6] = assay: Hypocholesterolemic activity in rat assessed as [14C]cholesterol level in kidney at 10 mg/kg/day administered for 1 week measured after 22 hrs on day 7 by scintillation counting analysis (reference value: 0.69 +/- 0.27%); format: functional; in short: as §2
Rattus norvegicus [7] = assay: Increase in lipase level in rat serum at 10 mg/kg/day administered for 16 days (reference value: 100 +/- 39%); format: functional
In short: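 Male Sprague-Dawley rats dosed orally at 10 mg/kg/day in 1% CMC for 16 days. Serum lipase was measured with a commercial serum lipase kit. Expressed as percent of vehicle control, N = 8.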

Rattus norvegicus [8] = assay: Uterotrophic activity in ovariectomized Sprague-Dawley rat assessed as uterine weight administered for 3 days (reference value: 100 +/- 27%); format: organism-based, Uterus; details: in vivo, 72 h
Rattus norvegicus [9] = assay: Effect on heart weight in rat at 50 mg/kg/day administered for 16 days measured 24 hrs after last drug dosage relative to total body weight (reference value: 0.37 +/- 0.04%); format: ADME, organism-based; details: in vivo
Rattus norvegicus [10] = assay: Effect on body weight in rat at 5 mg/kg/day administered for 16 days measured on day 7 (reference value: 173 +/- 12 gms); format: ADME, organism-based; details: in vivo, 384 h
In short: (§3)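 Male Sprague-Dawley rats with chow and water ad libitum. Compound suspended in 1% CMC-water and given orally by intubation needle at 11:00 a.m., 1, 5, 10 or 50 mg/kg/day, for 16 days. Body weight (g) recorded on days 0, 7 and 16. N = 8.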

Rattus norvegicus [11] = assay: Effect on spleen weight in rat at 50 mg/kg/day administered for 16 days measured 24 hrs after last drug dosage relative to total body weight (reference value: 0.55 +/- 0.12%); format: ADME, organism-based; details: in vivo
Rattus norvegicus [12] = assay: Effect on vesicular gland weight in rat at 5 mg/kg/day administered for 16 days measured 24 hrs after last drug dosage relative to total body weight (reference value: 0.10 +/- 0.04%); format: ADME, organism-based; details: in vivo
Rattus norvegicus [13] = assay: Hypocholesterolemic activity in rat assessed as [14C]cholesterol level in blood at 10 mg/kg/day administered for 1 week measured after 22 hrs on day 7 by scintillation counting analysis (reference value: 0.01 +/- 0.01%); format: functional; in short: as §2
Rattus norvegicus [14] = assay: Effect on brain weight in rat at 50 mg/kg/day administered for 16 days measured 24 hrs after last drug dosage relative to total body weight (reference value: 0.67 +/- 0.05%); format: ADME, organism-based; details: in vivo
Rattus norvegicus [15] = assay: Effect on heart weight in rat at 5 mg/kg/day administered for 16 days measured 24 hrs after last drug dosage relative to total body weight (reference value: 0.37 +/- 0.04%); format: ADME, organism-based; details: in vivo
Rattus norvegicus [16] = assay: Hypocholesterolemic activity in rat assessed as [14C]cholesterol level in small intestine at 10 mg/kg/day administered for 1 week measured after 22 hrs on day 7 by scintillation counting analysis (reference value: 22.09 +/- 5.68%); format: functional; in short: as §2
Rattus norvegicus [17] = assay: Hypocholesterolemic activity in rat assessed as [14C]cholesterol level in stomach at 10 mg/kg/day administered for 1 week measured after 22 hrs on day 7 by scintillation counting analysis (reference value: 8.87 +/- 4.00%); format: functional; in short: as §2
Rattus norvegicus [18] = assay: Effect on testes weight in rat at 50 mg/kg/day administered for 16 days measured 24 hrs after last drug dosage relative to total body weight (reference value: 1.08 +/- 0.08%); format: ADME, organism-based, Testis; details: in vivo
Rattus norvegicus [19] = assay: Hypocholesterolemic activity in rat assessed as serum glycerol level at 10 mg/kg/day administered for 14 days (reference value: 100 +/- 39%); format: functional
Rattus norvegicus [20] = assay: Hypocholesterolemic activity in [14C]palmitic acid-treated rat assessed as increase in free fatty acid accumulation in liver at 10 mg/kg/day administered for 1 week by scintillation counting analysis; format: functional
[21] = Toxicity in ip dosed CF1 mouse assessed as animal death; format: organism-based; details: in vivo
In short: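 Male CF1 mice given active propanones ip over 10 mg to 6 g/kg where solubility allowed; deaths recorded to estimate LD50.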

Rattus norvegicus [22] = assay: Effect on body weight in rat at 10 mg/kg/day administered for 16 days measured on day 7 (reference value: 173 +/- 12 gms); format: ADME, organism-based; details: in vivo, 384 h; in short: as §3
Rattus norvegicus [23] = assay: Hypocholesterolemic activity in rat assessed as [14C]palmitic acid level in liver at 10 mg/kg/day administered for 1 week measured after 22 hrs on day 7 by scintillation counting analysis (reference value: 8.06 +/- 1.33%); format: functional; in short: as §1
Rattus norvegicus [24] = assay: Effect on heart weight in rat at 10 mg/kg/day administered for 16 days measured 24 hrs after last drug dosage relative to total body weight (reference value: 0.37 to 0.43%); format: ADME, organism-based; details: in vivo
Rattus norvegicus [25] = assay: Effect on lipid content in rat liver at 10 mg/kg/day administered for 16 days (reference value: 100 +/- 16%); format: ADME, organism-based; details: in vivo, 384 h
Rattus norvegicus [26] = assay: Hypocholesterolemic activity in rat assessed as [14C]palmitic acid level in large intestine at 10 mg/kg/day administered for 1 week measured after 22 hrs on day 7 by scintillation counting analysis (reference value: 3.46 +/- 1.25%); format: functional; in short: as §1
Rattus norvegicus [27] = assay: Hypocholesterolemic activity in Sprague-Dawley rat assessed as serum cholesterol level at 50 mg/kg/day, po administered via intubation measured on day 16 by Liebermann-Burchard reaction (reference value: 100 +/- 8%); format: functional
Rattus norvegicus [28] = assay: Effect on body weight in rat at 1 mg/kg/day administered for 16 days measured on day 16 (reference value: 233 +/- 16 gms); format: ADME, organism-based; details: in vivo, 384 h; in short: as §3

## Cc1ccc(OCC(=O)COc2ccc(C)cc2)cc1
Rattus norvegicus [1]
  Activity: 0.25%
Rattus norvegicus [2]
  Activity: 0.94%
Rattus norvegicus [3]
  Activity: 2.45%
Rattus norvegicus [4]
  Activity: 0.94%
Rattus norvegicus [5]
  Activity: 2%
Rattus norvegicus [6]
  Activity: 1.29%
Rattus norvegicus [7]
  Activity: 222%
Rattus norvegicus [8]
  Activity: 82%
Rattus norvegicus [9]
  Activity: 0.4%
Rattus norvegicus [10]
  Activity: 168 g
Rattus norvegicus [11]
  Activity: 0.4%
Rattus norvegicus [12]
  Activity: 0.13%
Rattus norvegicus [13]
  Activity: 0.01%
Rattus norvegicus [14]
  Activity: 0.83%
Rattus norvegicus [15]
  Activity: 0.43%
Rattus norvegicus [16]
  Activity: 22.56%
Rattus norvegicus [17]
  Activity: 3.36%
Rattus norvegicus [18]
  Activity: 1.19%
Rattus norvegicus [19]
  Activity: 24%
Rattus norvegicus [20]
  Activity: 10%
[21]
  LD50: 1500 mg/kg
Rattus norvegicus [22]
  Activity: 164 g
Rattus norvegicus [23]
  Activity: 9.26%
Rattus norvegicus [24]
  Activity: 0.38%
Rattus norvegicus [25]
  Activity: 88%
Rattus norvegicus [26]
  Activity: 9.91%
Rattus norvegicus [27]
  Activity: 44%
Rattus norvegicus [28]
  Activity: 234 g
